PMC10558795 (Redox Biology, 2023)
Read-outs that look alike come from different tables or passages of the source.

Key:
[1] = tested on: NFE2L2 mRNA and NRF2 target genes; assay: qPCR of NFE2L2 mRNA and NRF2 target genes; format: cell-based, human
Method in brief: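 Gene expression quantified by real-time PCR using gene-specific primers and TaqMan probes on a 96-well real-time PCR system.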

[2] = tested on: NRF2 activity (NQO1-YFP signal, CDDO-activated); assay: High-throughput screen and dose response: NRF2 activity; format: cell-based, human; details: Homo sapiens, NCI-H1299, read-out: NRF2 inhibition (IC50, μM)
Method in brief: (§1)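 NQO1-YFP H1299 reporter cells (YFP in NQO1 intron 1, constitutive mCherry) were seeded 1000/well in 384-well plates and cultured overnight. Primary screen: 1 μM compound in 0.1% DMSO, one well each, with CDDO 200 nM and 0.1% DMSO controls. Retests used 10-point serial dilutions from 10 µM in triplicate, with brusatol control. Imaged at 0, 24, 48, 64 h (YFP = NRF2 activity, mCherry = viability); IC₅₀ by curve fit.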

[3] = tested on: NRF2 expression in NRF2^WT-KYSE450 cells; assay: NRF2 expression in KYSE450 cells; format: cell-based, human
Method in brief: (§2)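 Nuclear and cytosolic fractions prepared with an extraction kit, or whole-cell lysates in RIPA buffer. Proteins separated by SDS-PAGE, transferred to nitrocellulose, blocked and probed with primary antibody overnight at 4 °C. Chemiluminescence detected on film and quantified by densitometry; band data as mean ± SD, Student's t-test.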

[4] = tested on: human NRF2 target genes in KYSE70 cells; assay: RNAseq of KYSE70 cells; format: cell-based; details: PYR 10 μM for 72 h, MIT 20 nM for 72 h
Method in brief: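 Total RNA from treated and control cells made into Illumina libraries and sequenced (150 bp). Reads aligned to hg38 with RefSeq annotation and counted per gene; DEGs called by fold-change cut-off and corrected p-values. Gene set enrichment analysis performed; overall NRF2 target-gene mRNA level calculated on natural log scale.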

[5] = tested on: KYSE70 cells; assay: High-content cytotoxicity screen; format: cell-based, human; details: Homo sapiens, KYSE-70, 72 h, read-out: Cell proliferation (IC50, μM)
Method in brief: (§3)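 Cells were seeded at 1200/well in 384-well plates and cultured overnight. Test compound was added at […] serial dilution from 10 µM, in triplicate, for 3 days. Controls were 0.1% DMSO (negative), 30 µM benzethonium chloride and 0.1% Triton X-100 added just before staining (positive). Cells were stained with 0.5 µg/ml Hoechst and 100 nM YOYO1, four 4× images per well. Normalized total-cell and dead-cell percentages were fitted for IC₅₀.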

[6] = target: NRF2 ubiquitination (KYSE180) (Homo sapiens, UniProt Q16236, D77V); assay: NRF2-IP and ubiquitin western blotting in KYSE180 cells; format: cell-based; details: NRF2^Mut-KYSE180; PYR 10 μM, MIT 20 nM; presence or absence of MG132
Method in brief: (§4)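 Cells treated with test compound, then with or without MG132 (10 μM), lysed in RIPA buffer. Lysate precleared on protein G agarose 1 h at 4 °C, then incubated with 1 μg anti-NRF2 antibody overnight at 4 °C with rotation. Immunocomplexes captured on protein G agarose 1.5 h at 4 °C, washed, boiled in 2X SDS loading buffer at 95 °C for 5 min, and immunoblotted for ubiquitin.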

[7] = tested on: NRF2 expression in Nrf2^WT MEEC; assay: NRF2 expression in mouse esophageal epithelial cells; format: cell-based
Method in brief: as §2

[8] = tested on: KYSE180 cells; assay: High-content cytotoxicity screen; format: cell-based, human; details: Homo sapiens, KYSE-180, 72 h, read-out: Cell proliferation (IC50, μM)
Method in brief: as §3

[9] = target: NRF2 (NRF2^WT-KYSE450) (Homo sapiens, UniProt Q16236); assay: CHX chase analysis of NRF2 half-life in KYSE450 cells; format: cell-based; details: PYR 10 μM, MIT 20 nM
Method in brief: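 Cells were grown in RPMI1640 GlutaMAX with 10% FBS and 1% penicillin/streptomycin at 37 °C, 5% CO₂. They were pre-incubated 4 h with test compound, then given 200 μg/ml cycloheximide to block protein synthesis. Cells were harvested at set time points after cycloheximide. Total lysates were run on SDS-PAGE and blotted for NRF2 and GAPDH, and band densities were used to calculate NRF2 half-life.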

[10] = mice, i.p., cited from earlier work
[11] = humans, 50 mg/day, p.o., 3 weeks; cited from earlier work
[12] = target: DHFR (Homo sapiens, UniProt P00374); assay: DHFR activity assay kit; format: biochemical; details: KYSE70 cells
Method in brief: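 Kit-based DHFR enzymatic assay followed by the decrease in A340nm over time; methotrexate 1 μM as reference DHFR inhibitor.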

[13] = tested on: global translation; assay: Protein synthesis assay; format: cell-based, human; details: KYSE70; PYR 10 μM, MIT 20 nM; CHX positive control
Method in brief: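 KYSE70 cells (37 °C, 5% CO₂) seeded at 2000 cells/well in 96-well plates; exposed to test compound or cycloheximide (positive control) in triplicate. Global translation measured with a commercial protein synthesis assay kit per manufacturer's protocol; cells imaged on a high-content imager.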

[14] = target: NRF2 ubiquitination (KYSE70) (Homo sapiens, UniProt Q16236, W24C); assay: NRF2-IP and ubiquitin western blotting in KYSE70 cells; format: cell-based; details: NRF2^Mut-KYSE70; PYR 10 μM, MIT 20 nM; presence or absence of MG132
Method in brief: as §4

[15] = target: NRF2 ubiquitination (KYSE450) (Homo sapiens, UniProt Q16236); assay: NRF2-IP and ubiquitin western blotting in KYSE450 cells; format: cell-based; details: NRF2^WT-KYSE450; PYR 10 μM, MIT 20 nM; only in the presence of MG132
Method in brief: as §4

[16] = tested on: NQO1-YFP H1299 cells; assay: Cell viability; format: cell-based, human; details: Homo sapiens, NCI-H1299, read-out: Cell viability (IC50, μM)
Method in brief: as §1

[17] = tested on: NRF2 and NQO1 expression in NRF2^Mut-KYSE180 cells; assay: Western blotting of NRF2 and NQO1 expression in KYSE180 cells; format: cell-based, human
Method in brief: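 NRF2-mutant KYSE180 cells (37 °C, 5% CO₂) treated with test compound; nuclear and cytosolic fractions prepared with a nuclear extraction kit. Proteins separated by SDS-PAGE onto nitrocellulose, primary antibody overnight at 4 °C, chemiluminescence on film. Bands quantified by densitometry, mean ± SD, Student's t-test.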

Sequence of DHFR (P00374 whole entry): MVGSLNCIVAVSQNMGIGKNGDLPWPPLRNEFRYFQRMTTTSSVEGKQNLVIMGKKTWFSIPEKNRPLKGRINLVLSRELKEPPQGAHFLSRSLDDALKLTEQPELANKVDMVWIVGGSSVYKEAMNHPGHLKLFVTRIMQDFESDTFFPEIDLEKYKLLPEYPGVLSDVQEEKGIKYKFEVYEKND
Sequence of NRF2 ubiquitination (KYSE70) (Q16236 whole entry W24C): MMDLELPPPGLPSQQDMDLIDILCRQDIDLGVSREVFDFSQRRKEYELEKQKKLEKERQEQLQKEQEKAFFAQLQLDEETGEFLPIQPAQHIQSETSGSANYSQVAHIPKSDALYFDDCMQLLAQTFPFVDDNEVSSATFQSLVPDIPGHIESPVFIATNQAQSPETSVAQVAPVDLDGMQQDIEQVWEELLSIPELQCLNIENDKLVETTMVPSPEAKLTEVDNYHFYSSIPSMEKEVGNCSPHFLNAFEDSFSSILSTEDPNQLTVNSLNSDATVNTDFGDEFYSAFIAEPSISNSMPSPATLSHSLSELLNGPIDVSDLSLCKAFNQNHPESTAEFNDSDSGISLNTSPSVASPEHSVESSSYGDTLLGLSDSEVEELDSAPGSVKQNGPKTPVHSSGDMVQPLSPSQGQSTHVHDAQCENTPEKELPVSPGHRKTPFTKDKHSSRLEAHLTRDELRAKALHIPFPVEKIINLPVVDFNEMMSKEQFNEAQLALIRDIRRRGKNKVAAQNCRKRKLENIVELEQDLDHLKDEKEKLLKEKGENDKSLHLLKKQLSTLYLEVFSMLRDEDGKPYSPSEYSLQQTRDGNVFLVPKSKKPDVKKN
Sequence of NRF2 ubiquitination (KYSE450) (Q16236 whole entry): as the sequence (Q16236 whole entry W24C) above, with C24W counted along it
Sequence of NRF2 (NRF2^WT-KYSE450) (Q16236 whole entry): as the sequence (Q16236 whole entry W24C) above, with C24W counted along it
Sequence of NRF2 ubiquitination (KYSE180) (Q16236 whole entry D77V): as the sequence (Q16236 whole entry W24C) above, with C24W, D77V counted along it

## CCc1nc(N)nc(N)c1-c1ccc(Cl)cc1 [PYR, Pyrimethamine]
[1]
  NFE2L2 mRNA and NRF2 target genes (AKR1B10, AKR1C2, AKR1C3, PGD, SLC7A11, TKT) by qPCR: downregulation
[2]
  IC50: 0.23 µM
[3]
  NRF2 expression: upregulated NRF2 expression
[4]
  Overall mRNA expression level of human NRF2 target genes: significantly reduced
[5]
  IC50: > 10 µM
[6]
  NRF2 ubiquitination: promoted NRF2 ubiquitination
[7]
  NRF2 expression: upregulated NRF2 expression
[8]
  IC50: > 10 µM
[9]
  Effect on NRF2 half-life: not changed
[10]; 12.5 mg/kg
  Cmax: 8.04 µM
[10]; 25 mg/kg
  Cmax: 18.5 µM
[10]; 50 mg/kg
  Cmax: 35.8 µM
[10]; 75 mg/kg
  Cmax: 28.2 µM
[11]
  Cmax: 8.28 µM
[12]
  Concentration from which DHFR activity is significantly inhibited: ≥ 5 µM
[13]
  Global translation: Neither PYR (10 μM) nor MIT (20 nM) inhibited global translation
[14]
  NRF2 ubiquitination: promoted NRF2 ubiquitination
[15]
  NRF2 ubiquitination: slightly promoted NRF2 ubiquitination
[16]
  IC50: 1.17 µM
[17]
  Expression of nuclear NRF2 and cytoplasmic NQO1: inhibited the expression of nuclear NRF2 and cytoplasmic NQO1 in a dose- and time-dependent manner
